This note sets out measurements from article PMC4186412 (Pharmacology Research & Perspectives, 2014).

One assay addresses Smo-M2 (Homo sapiens, UniProt Q99835, W535L). Put plainly: Smo ciliary translocation assay, NIH3T3 cells expressing Smo-M2-EYFP. The class given is cell-based. As to conditions: Shh-N 20%, SAG 100 nmol/L. In short, it runs like this:
(§1)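 NIH3T3 cells were transfected with pEYFP-Smo (WT or M2), selected in 500 μg/mL G418, and monoclonal clones were picked. Clones were treated with 0.1% DMSO, 20% Shh-N conditioned medium and/or 100 nmol/L SAG, with or without test compound. Smo-EYFP was imaged directly, cilia by acetylated α-tubulin immunofluorescence, nuclei by DAPI. At least two clones were used.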

In assay [1] the test system is Hh signaling mediated by Smo-M2. Put plainly: Luciferase reporter assay in NIH3T3-12Gli cells expressing Smo-M2-EYFP. The class given is cell-based, human.
In assay [2] the test system is Hh signaling mediated by Smo-WT. Put plainly: Luciferase reporter assay in NIH3T3-12Gli cells expressing Smo-WT-EYFP. The class given is cell-based, human.
A further assay concerns Ptch-1. Put plainly: Quantitative real-time PCR, Ptch-1 mRNA. The format is cell-based, mouse. As to conditions: NIH3T3-12Gli cell line, data not shown. A digest of the protocol: (§2)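 Total RNA is extracted with Trizol and quantified. cDNA is made with a PrimeScript reverse-transcription kit, then SYBR Green real-time PCR is run with mouse-specific primers and GAPDH as the reference gene. Relative expression is calculated by the 2(-ΔΔCt) method, with ΔCt = Ct of the target gene minus Ct of GAPDH.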
In general terms: Quantitative PCR measures a nucleic acid by following its amplification.

For the next assay, the system named is Hh signaling. The assay is described as follows: Gli luciferase reporter assay in NIH3T3-12Gli cells. The format is cell-based. As to conditions: for IC50: 36 h, read-out: IC50, Hh signaling induced by Shh-N conditioned medium (luciferase reporter).
For a further assay, the target named is Smo-DH (Homo sapiens, UniProt Q99835, D473H). Put plainly: BODIPY-cyclopamine binding competition, HEK293T cells expressing Smo-DH.
Sequence of Smo-DH (Q99835 28-787 D473H): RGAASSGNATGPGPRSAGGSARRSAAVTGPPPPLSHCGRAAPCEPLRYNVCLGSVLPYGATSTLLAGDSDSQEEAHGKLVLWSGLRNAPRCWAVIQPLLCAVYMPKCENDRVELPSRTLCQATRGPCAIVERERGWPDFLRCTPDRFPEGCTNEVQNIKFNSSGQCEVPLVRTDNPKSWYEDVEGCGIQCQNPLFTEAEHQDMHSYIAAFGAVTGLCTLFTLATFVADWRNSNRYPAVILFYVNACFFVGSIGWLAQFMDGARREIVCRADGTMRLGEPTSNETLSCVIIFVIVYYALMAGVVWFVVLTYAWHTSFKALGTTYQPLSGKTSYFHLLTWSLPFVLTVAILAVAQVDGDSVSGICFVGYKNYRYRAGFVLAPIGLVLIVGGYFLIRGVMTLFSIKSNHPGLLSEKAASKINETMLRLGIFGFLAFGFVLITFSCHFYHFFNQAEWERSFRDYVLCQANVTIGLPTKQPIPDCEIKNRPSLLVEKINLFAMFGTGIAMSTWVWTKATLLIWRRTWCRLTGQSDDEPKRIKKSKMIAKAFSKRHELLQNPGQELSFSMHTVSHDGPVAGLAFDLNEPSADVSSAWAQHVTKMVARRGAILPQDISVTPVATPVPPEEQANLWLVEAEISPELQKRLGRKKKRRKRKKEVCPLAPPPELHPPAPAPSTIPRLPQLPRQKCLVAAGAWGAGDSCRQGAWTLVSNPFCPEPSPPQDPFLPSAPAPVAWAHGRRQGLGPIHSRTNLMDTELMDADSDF
The target in another assay is Smo-WT (Homo sapiens, UniProt Q99835). The assay is described as follows: Smo ciliary translocation assay, NIH3T3 cells expressing Smo-WT-EYFP. The format is cell-based. As to conditions: Shh-N 20%, SAG 100 nmol/L. A digest of the protocol:
as §1

A further assay concerns Gli-1. Put plainly: Quantitative real-time PCR, Gli-1 mRNA. The class given is cell-based, mouse. As to conditions: NIH3T3-12Gli cells, 24 h; for Gli-1 transcription induced by Shh-N: presence of Shh-N. A digest of the protocol: as §2
The subject of assay [3] is Hh signaling mediated by Smo-DH. Put plainly: Luciferase reporter assay in NIH3T3-12Gli cells expressing Smo-DH-EYFP. The class given is cell-based, human. Conditions: in the absence or presence of Shh-N.
In a further assay the test system is NIH3T3-12Gli cells. Put plainly: Immunofluorescence of acetylated and detyrosinated tubulin of primary cilia. The format is cell-based. As to conditions: Fig. S1. In short, it runs like this: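 Reporter NIH3T3 clone (NIH3T3-12Gli, stably carrying a Gli-responsive luciferase reporter) was exposed to test compounds or conditions. Primary cilia were co-immunostained with anti-detyrosinated (glu) tubulin and anti-acetylated α-tubulin antibodies, and nuclei were stained with DAPI. Cilia were imaged by fluorescence microscopy.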

The next assay deals with NIH3T3 cells. Put plainly: Immunoblotting of acetylated α-tubulin and total histones. The format is cell-based. As to conditions: 6 h treatment. (In general: In western blotting, separated proteins are transferred to a membrane and probed.)
The next assay concerns Gli-2. Put plainly: Quantitative real-time PCR, Gli-2 mRNA. The class given is cell-based, mouse. Conditions: NIH3T3-12Gli cells, presence or absence of Shh-N, 24 h. In short, it runs like this:
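NIH3T3-12Gli cells are kept in either HEK293 control medium or Shh-N conditioned medium and treated in triplicate with test compound or DMSO control. RNA is extracted with Trizol, cDNA is made with a PrimeScript kit, and SYBR Green qPCR is run with mouse Gli-2 primers. Values are normalised to GAPDH and relative expression is derived by the 2(-ΔΔCt) method.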

Sequence of Smo-WT (Q99835 28-787): as the sequence (Q99835 28-787 D473H) above, with H446D counted along it
Sequence of Smo-M2 (Q99835 28-787 W535L): as the sequence (Q99835 28-787 D473H) above, with H446D, W508L counted along it

Consider `CS(=O)(=O)c1ccc(C(=O)Nc2ccc(Cl)c(-c3ccccn3)c2)c(Cl)c1` [vismodegib], for which the “Effect on accumulation of Smo-M2 in cilia induced by Hh pathway stimulators” value on Smo-M2 was “did not inhibit”. In addition, the “Inhibition of Hh signaling mediated by Smo-M2” value in assay [1] (in the absence of Shh-N) was “significantly inhibited”. The “Concentration that fully blocked Hh pathway, Smo-M2” value in assay [1] (in the presence of Shh-N) is greater than 10 µmol/L. The “Concentration that almost maximally blocked reporter activity” value in assay [2] (NIH3T3-12Gli cells expressing Smo-WT) was 1 µmol/L. Moreover, the “Inhibition of reporter activity of cells expressing Smo-WT-EYFP” value in [2] (in the absence of Shh-N) is “slightly but dose-dependently inhibited”. Moreover, in the assay on Ptch-1, the “Expression of Ptch-1 induced by Shh-N” value is on record as “effectively suppressed”. The concentration for half-maximal inhibition (IC50) with Hh signaling is 19.7 nM. At Smo-DH, the “Inhibition of association of BODIPY-cyclopamine with Smo-DH / binding to Smo-DH” value is given as “inability to bind Smo-DH”. Further, the “Suppression of Smo localization to primary cilium induced by Shh-N and SAG” value at Smo-WT is “effectively suppressed”. The “Gli-1 transcription induced by Shh-N” value with Gli-1 is listed as “potently inhibited”. In addition, the “Inhibition of reporter activity in Smo-DH-transfected cells” value in assay [3] is given as “no inhibition”.

With `O=C(CCCCCCC(=O)Nc1ccccc1)NO` [vorinostat], the “Acetylation and detyrosination of primary cilia” value in the assay on NIH3T3-12Gli cells was “downregulated the acetylation but not the detyrosination”. Also, the “Acetylation of total histones and α-tubulin” value in the assay on NIH3T3 cells is “effectively and dose dependently increased”. Further, the Gli-2 transcription entry in the assay on Gli-2 is “significantly and dose-dependently suppressed”. Moreover, the “Expression of Ptch-1 induced by Shh-N” value with Ptch-1 is listed as “effectively suppressed”. Moreover, the “Block of reporter activity at 3 μmol/L” value in the assay with Hh signaling (3 μmol/L) is reported as “almost completely blocked”. Further, the IC50 with Hh signaling came out at 670 nM. Also, at Smo-WT, the “Suppression of Smo localization to primary cilium induced by Shh-N and SAG” value is reported as “but not vorinostat”. Moreover, the “Gli-1 transcription, Hh pathway in off-state” value in the assay with Gli-1 (absence of Shh-N) was “significantly increased”. The “Gli-1 transcription induced by Shh-N” value in the assay on Gli-1 was “potently inhibited”.

The IC50 is the concentration at which inhibition is half-maximal.
